Published values collected from several papers.
Target: Mitogen-activated protein kinase kinase kinase 7 (MAP3K7, Homo sapiens, UniProt O43318)

SMILES	observed	action	method	concentration	endpoint	result
C=CC(=O)Nc1cc(Nc2nccc(Nc3cc(Cl)c(F)cc3C(C)(C)O)n2)c(OC)cc1N1CC[C@@H](N(C)C)C1	enzyme activity	inhibitor		1 µM	inhibition	21%
C[C@@]1(Cc2ccc(C#N)cc2)C(=O)N(c2cc(Cl)cc(Cl)c2)c2ncc(C(=O)NC3(c4nc(C5CCC5)no4)CC3)n21	cell-free assay		competition with immobilised ligand	1 µM	remaining binding	96%
Cc1ccc(Nc2nccc(N(C)c3ccc4c(C)n(C)nc4c3)n2)cc1S(N)(=O)=O	enzyme activity	inhibitor		10 µM	inhibition	-4%
COc1cccc2c(NCc3ccccc3)nc(-n3c(N)nc4ccccc43)nc12	target engagement in cells	inhibitor	chemoproteomics	20 mM	inhibition	-6.3%
Cc1nccc(COC(=O)N2C[C@@H]3[C@@H](CNC(=O)c4ccc5[nH]nnc5c4)[C@@H]3C2)n1	cell-free assay		competition with immobilised ligand	1 µM	remaining binding	75%
COc1cc(Nc2cnc(C#N)c(O[C@H](C)CN(C)C)n2)ncc1-c1cnn(C)c1	enzyme activity	inhibitor	radiometric	10 µM	remaining activity	53%
Cc1ccc(C(=O)NCc2ccsc2)cc1C#Cc1cn(C(C)C)c2ncnc(N)c12	enzyme activity	inhibitor		1 µM	activity vs control	112%
CC1=C(C#N)C(c2ccc3c(c2)c(NC(=O)c2ccccc2C)nn3C)C(C#N)=C(C)N1	cell-free assay		competition with immobilised ligand	1 µM	remaining binding	74%
Nc1ncnc2occ(-c3ccc(NC(=O)Nc4cc(C(F)(F)F)ccc4F)cc3)c12	cell-free assay	inhibitor		20 µM	remaining signal	3.7%
CS(=O)(=O)CCNCc1ccc(-c2ccc3ncnc(Nc4ccc(OCc5cccc(F)c5)c(Cl)c4)c3c2)o1	cell-free assay			0.5 µM	remaining signal	89%
CCN(CC)CCNC(=O)c1c(C)[nH]c(/C=C2\C(=O)Nc3ccc(F)cc32)c1C	enzyme activity	inhibitor		0.3 µM	inhibition	52%
Cc1cnc(NC2CCOCC2)nc1-n1cnc(C(=O)NC(CN)c2cc(F)cc(Cl)c2)c1 (stereo not drawn)	enzyme activity	inhibitor	radiometric	1 µM	remaining activity	98%
O=C1NC(=O)c2cc(Nc3ccc(F)cc3)c(Nc3ccc(F)cc3)cc21	cell-free assay			0.5 µM	remaining signal	98.8%
O=C(Nc1cnn(-c2csc(C(=O)NC3COC3)c2)c1)Nc1c(F)cccc1Cl	enzyme activity	inhibitor		5 µM	remaining activity	109%
COc1cc2ncnc(Nc3ccc(F)c(Cl)c3)c2cc1OCCCN1CCOCC1	cell-free assay			0.5 µM	remaining signal	91.3%
Cc1nc(C2CCN(C(=O)c3ccc(OC(F)(F)F)cc3N)CC2)c2ncc(N3CCN(C)CC3)cc2n1	cell-free assay		competition with immobilised ligand	1 µM	remaining binding	100%
CC(C)(O)[C@H]1CC[C@H](Nc2ccc3ncc(-c4cccc(C(F)(F)F)c4)n3n2)CC1	enzyme activity	inhibitor		1 µM	remaining activity	107%
CN(C(=O)c1ccccc1)c1cc(N(C)c2ccc3c(c2)CCc2ccc(C(=O)NCCN4CCOCC4)cc2C3=O)ccc1F	cell-free assay		competition with immobilised ligand	1 µM	remaining binding	100%
COc1cc(/C=C/C(=O)CC(=O)/C=C/c2ccc(O)c(OC)c2)ccc1O	enzyme activity	inhibitor		1 µM	activity vs control	102%
CCCOc1ccc(OC)c(F)c1C(=O)c1ccc(C(=O)N[C@@H]2CNC[C@H]2NC(=O)c2ccc3[nH]ncc3c2)cc1	enzyme activity	inhibitor		10 µM	remaining activity	106%
Cc1cc(-n2nc(Cc3cc(F)cc(C(F)(F)F)c3)nc2C)ccc1C(N)=O	cell-free assay		competition with immobilised ligand	1 µM	remaining binding	100%
FC(F)c1nc2ccccc2n1-c1nc(N2CCOCC2)nc(N2CCOCC2)n1	enzyme activity	inhibitor		10 µM	remaining activity	97%
c1ccc(CNc2nc(N3CCOc4ccccc43)nc3c2CCCC3)cc1	target engagement in cells	inhibitor	chemoproteomics	20 mM	inhibition	-10.3%
CCCOc1ccc([C@H]2[C@H](C(=O)O)[C@@H](c3ccc4c(c3)OCO4)CN2CC(=O)Nc2c(CC)cccc2CC)cc1	cell-free assay		competition with immobilised ligand	1 µM	remaining binding	100%
CN1CC(Oc2cnc(C#N)cc2-c2ccn3nc(NC(=O)C4CC4)cc3c2)C1	enzyme activity	inhibitor		1 µM	inhibition	8%
C[C@H](c1ccc(F)cc1)N(Cc1cccc(C(=O)O)c1)C(=O)c1cnc2ccccc2c1	cell-free assay		competition with immobilised ligand	1 µM	remaining binding	100%
FC(F)(F)Oc1cccc(-c2cnc3ccc(-c4ccncc4)nn23)c1	enzyme activity	inhibitor	radiometric	5 µM	activity vs control	58%
